# Assays:
# [1] = Inhibition of RNA-dependent DNA polymerase activity of HIV1 reverse transcriptase Tyr181Cys mutant by SPA; parameters: species or system Human immunodeficiency virus 1
# Outline: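 Purified recombinant RT (1-3 nM final) with 18nt biotinylated DNA primer (32 nM) on a 47nt RNA template (64 nM). Run 30 min at 30 °C, stopped with EDTA, product captured on streptavidin SPA beads. IC50 by sigmoidal regression.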
# [2] = tested on: Human immunodeficiency virus; experiment: Antiviral activity against […] HIV HXB2 with reverse transcriptase […]/Tyr181Cys mutation in human MT4 cells assessed as protection against virus-induced cell death after 5 days by MTT assay; type: functional, organism-based; conditions: Human immunodeficiency virus 1, MT4, 120 h
# [3] = tested on: Human immunodeficiency virus; experiment: Antiviral activity against wild type HIV HXB2 in human MT4 cells assessed as protection against virus-induced cell death after 5 days by MTT assay; type: functional, organism-based; conditions: Human immunodeficiency virus 1, MT4, 120 h
# [4] = molecular target: Human immunodeficiency virus type 1 reverse transcriptase (Human immunodeficiency virus 1, UniProt Q72547, K103N); experiment: Inhibition of RNA-dependent DNA polymerase activity of HIV1 reverse transcriptase Lys103Asn mutant by SPA
# [5] = molecular target: Human immunodeficiency virus type 1 reverse transcriptase (Human immunodeficiency virus 1, UniProt Q72547); experiment: Inhibition of RNA-dependent DNA polymerase activity of wild type HIV1 reverse transcriptase by SPA
# [6] = molecular target: Human immunodeficiency virus type 1 reverse transcriptase (Human immunodeficiency virus 1, UniProt Q72547, K103N/Y181C); experiment: Inhibition of RNA-dependent DNA polymerase activity of HIV1 reverse transcriptase Lys103Asn/Tyr181Cys mutant by SPA
# [7] = tested on: Human immunodeficiency virus; experiment: Antiviral activity against NNRTI-resistant HIV HXB2 with reverse transcriptase 188H mutation in human MT4 cells assessed as protection against virus-induced cell death after 5 days by MTT assay; type: functional, organism-based; conditions: Human immunodeficiency virus 1, MT4
# Outline: (§1)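 MT4 cells in log-phase growth (2 × 10⁶) infected with HXB2-strain HIV at 0.0001 infectious units/cell for 1 h at 37 °C, washed in PBS, then plated at 3.5 × 10⁴ cells/well. Serial 2-fold dilutions, four replicates, final 625-1.22 nM, in RPMI 1640/10% FCS. Incubated 5 days at 37 °C, 5% CO₂. MTT added for 2 h, absorbance read at 540/690 nm. % protection vs uninfected and virus controls; IC50 taken from plot against log concentration.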
# [8] = tested on: Human immunodeficiency virus; experiment: Antiviral activity against NNRTI-resistant HIV HXB2 with reverse transcriptase 101E mutation in human MT4 cells assessed as protection against virus-induced cell death after 5 days by MTT assay; type: functional, organism-based; conditions: Human immunodeficiency virus 1, MT4, 120 h; outline: as §1
# [9] = tested on: Human immunodeficiency virus; experiment: Antiviral activity against NNRTI-resistant HIV HXB2 with reverse transcriptase 190A mutation in human MT4 cells assessed as protection against virus-induced cell death after 5 days by MTT assay; type: functional, organism-based; conditions: Human immunodeficiency virus 1, MT4, 120 h; outline: as §1
# [10] = tested on: Human immunodeficiency virus; experiment: Antiviral activity against NNRTI-resistant HIV HXB2 with reverse transcriptase 103N mutation in human MT4 cells assessed as protection against virus-induced cell death after 5 days by MTT assay; type: functional, organism-based; conditions: Human immunodeficiency virus 1, MT4, 120 h; outline: as §1
# [11] = tested on: Human immunodeficiency virus; experiment: Antiviral activity against NNRTI-resistant HIV HXB2 with reverse transcriptase 181C mutation in human MT4 cells assessed as protection against virus-induced cell death after 5 days by MTT assay; type: functional, organism-based; conditions: Human immunodeficiency virus 1, MT4, 120 h; outline: as §1
# [12] = tested on: Human immunodeficiency virus; experiment: Antiviral activity against NNRTI-resistant HIV HXB2 with reverse transcriptase 179D mutation in human MT4 cells assessed as protection against virus-induced cell death after 5 days by MTT assay; type: functional, organism-based; conditions: Human immunodeficiency virus 1, MT4, 120 h; outline: as §1
# [13] = tested on: Human immunodeficiency virus; experiment: Antiviral activity against NNRTI-resistant HIV HXB2 with reverse transcriptase 100I mutation in human MT4 cells assessed as protection against virus-induced cell death after 5 days by MTT assay; type: functional, organism-based; conditions: Human immunodeficiency virus 1, MT4, 120 h; outline: as §1
# [14] = tested on: Human immunodeficiency virus; experiment: Antiviral activity against NNRTI-resistant HIV HXB2 with reverse transcriptase 236L mutation in human MT4 cells assessed as protection against virus-induced cell death after 5 days by MTT assay; type: functional, organism-based; conditions: Human immunodeficiency virus 1, MT4, 120 h; outline: as §1
# [15] = tested on: Human immunodeficiency virus; experiment: Antiviral activity against NNRTI-resistant HIV HXB2 with reverse transcriptase 190S mutation in human MT4 cells assessed as protection against virus-induced cell death after 5 days by MTT assay; type: functional, organism-based; conditions: Human immunodeficiency virus 1, MT4, 120 h; outline: as §1
# [16] = tested on: Human immunodeficiency virus; experiment: Antiviral activity against NNRTI-resistant HIV HXB2 with reverse transcriptase 138K mutation in human MT4 cells assessed as protection against virus-induced cell death after 5 days by MTT assay; type: functional, organism-based; conditions: Human immunodeficiency virus 1, MT4, 120 h; outline: as §1
# [17] = tested on: Human immunodeficiency virus; experiment: Antiviral activity against NNRTI-resistant HIV HXB2 with reverse transcriptase 225H mutation in human MT4 cells assessed as protection against virus-induced cell death after 5 days by MTT assay; type: functional, organism-based; conditions: Human immunodeficiency virus 1, MT4; outline: as §1
# [18] = tested on: Human immunodeficiency virus; experiment: Antiviral activity against NNRTI-resistant HIV HXB2 with reverse transcriptase 106A mutation in human MT4 cells assessed as protection against virus-induced cell death after 5 days by MTT assay; type: functional, organism-based; conditions: Human immunodeficiency virus 1, MT4, 120 h; outline: as §1
# [19] = tested on: Human immunodeficiency virus; experiment: Antiviral activity against NNRTI-resistant HIV HXB2 with reverse transcriptase 227L mutation in human MT4 cells assessed as protection against virus-induced cell death after 5 days by MTT assay; type: functional, organism-based; conditions: Human immunodeficiency virus 1, MT4, 120 h; outline: as §1
# [20] = tested on: Human immunodeficiency virus; experiment: Antiviral activity against NNRTI-resistant HIV HXB2 with reverse transcriptase 108I mutation in human MT4 cells assessed as protection against virus-induced cell death after 5 days by MTT assay; type: functional, organism-based; conditions: Human immunodeficiency virus 1, MT4, 120 h; outline: as §1
# [21] = tested on: Human immunodeficiency virus; experiment: Antiviral activity against wild type HIV HXB2 in human MT4 cells assessed as protection against virus-induced cell death after 5 days by MTT assay in presence of 40% human serum; type: functional, organism-based; conditions: Human immunodeficiency virus 1, MT4, 120 h
# [22] = tested on: Human immunodeficiency virus; experiment: Antiviral activity against NNRTI-resistant HIV HXB2 with reverse transcriptase 181I mutation in human MT4 cells assessed as protection against virus-induced cell death after 5 days by MTT assay; type: functional, organism-based; conditions: Human immunodeficiency virus 1, MT4, 120 h; outline: as §1
# [23] = tested on: Human immunodeficiency virus; experiment: Antiviral activity against NNRTI-resistant HIV HXB2 isolate 29 with reverse transcriptase K103, Y181 mutation in human MT4 cells assessed as protection against virus-induced cell death after 5 days by MTT assay; type: functional, organism-based; conditions: Human immunodeficiency virus 1, MT4, 120 h
# [24] = tested on: Human immunodeficiency virus; experiment: Antiviral activity against NNRTI-resistant HIV HXB2 isolate 16 with reverse transcriptase K103, P225 mutation in human MT4 cells assessed as protection against virus-induced cell death after 5 days by MTT assay; type: functional, organism-based; conditions: Human immunodeficiency virus 1, MT4, 120 h
# [25] = tested on: Human immunodeficiency virus; experiment: Antiviral activity against NNRTI-resistant HIV HXB2 isolate 21 with reverse transcriptase K103, V179, Y181 mutation in human MT4 cells assessed as protection against virus-induced cell death after 5 days by MTT assay; type: functional, organism-based; conditions: Human immunodeficiency virus 1, MT4, 120 h
# [26] = tested on: Human immunodeficiency virus; experiment: Antiviral activity against NNRTI-resistant HIV HXB2 isolate 17 with reverse transcriptase A98, K103, Y181 mutation in human MT4 cells assessed as protection against virus-induced cell death after 5 days by MTT assay; type: functional, organism-based; conditions: Human immunodeficiency virus 1, MT4, 120 h
# [27] = tested on: Human immunodeficiency virus; experiment: Antiviral activity against NNRTI-resistant HIV HXB2 isolate 20 with reverse transcriptase K103, Y181 mutation in human MT4 cells assessed as protection against virus-induced cell death after 5 days by MTT assay; type: functional, organism-based; conditions: Human immunodeficiency virus 1, MT4, 120 h
smiles,measurement,setting,value
Cc1cc(C#N)cc(Oc2ccc(Cc3n[nH]c4nnccc34)cc2Br)c1,IC50,[1],800 nM
same,EC50,[2],> 100 nM
same,EC50,[3],17 nM
same,IC50,[4],120 nM
N#Cc1cc(Cl)cc(Oc2c(Br)ccc(Cc3n[nH]c4cnccc34)c2F)c1,IC50,[5],5 nM
same,EC50,[2],18 nM
same,EC50,[3],2 nM
same,IC50,[6],9 nM
N#Cc1cc(C#N)cc(Oc2c(Br)ccc(Cc3n[nH]c4nnccc34)c2F)c1,EC50,[2],3 nM
same,EC50,[3],1 nM
N#Cc1cc(Cl)cc(Oc2c(Br)ccc(Cc3n[nH]c4c(C#N)cccc34)c2F)c1,IC50,[5],24 nM
same,EC50,[2],53 nM
same,EC50,[3],5 nM
same,IC50,[6],15 nM
O=C1Nc2ccc(Cl)cc2[C@@](C#CC2CC2)(C(F)(F)F)O1 [EFAVIRENZ],EC50,[7],4 nM
same,EC50,[8],12 nM
same,EC50,[9],6 nM
same,EC50,[10],66 nM
same,EC50,[11],3 nM
same,EC50,[12],8 nM
same,EC50,[13],7 nM
same,EC50,[14],< 1 nM
same,EC50,[15],> 100 nM
same,EC50,[16],2 nM
same,EC50,[17],1 nM
same,EC50,[18],6 nM
same,EC50,[19],1 nM
same,EC50,[20],3 nM
same,EC50,[21],18 nM
same,EC50,[22],2 nM
Cc1cc(C#N)cc(C)c1Oc1nc(Nc2ccc(C#N)cc2)nc(N)c1Br [ETRAVIRINE],IC50,[23],3 nM
same,IC50,[24],1 nM
same,IC50,[25],17 nM
same,IC50,[26],14 nM
same,IC50,[27],7 nM

# Reference: ChEMBL document CHEMBL1140225, “Design of annulated pyrazoles as inhibitors of HIV-1 reverse transcriptase” (J Med Chem, 2008)
